ChEMBL document CHEMBL4052819 (2017)
In brackets after ≈: the same amount, converted by molar mass. Non-standard residues stand in square brackets, D forms with d. Residues, ends and D or L forms follow the SMILES beside them. *: point of attachment. Decanoyl = CCCCCCCCCC(=O)*; Heptanoyl = CCCCCCC(=O)*; Octanoyl = CCCCCCCC(=O)*; Dab = NCC[C@H](N)C(=O)O; Hexanoyl = CCCCCC(=O)*

Assays:
[1] = system: Klebsiella pneumoniae; assay: Potentiation of rifampicin-mediated antibacterial activity against Klebsiella pneumoniae ATCC 13883 assessed as decrease in rifampicin MIC at 2 ug/ml by checkerboard method relative to control; format: functional
[2] = system: Acinetobacter baumannii; assay: Potentiation of rifampicin-mediated antibacterial activity against Acinetobacter baumannii ATCC 19606 assessed as decrease in rifampicin MIC at 4 ug/ml by checkerboard method relative to control; format: functional, ATCC 19606 = CIP 70.34 = JCM 6841
[3] = system: Staphylococcus aureus; assay: Antibacterial activity against methicillin-resistant Staphylococcus aureus ATCC 43300 after 18 to 20 hrs by broth microdilution method; format: functional
Outline: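 Broth microdilution in tryptic soy broth: 2-fold dilutions mixed 1:1 with ~1.5 × 10^5 CFU/mL bacterial suspension in TSB, final 0.5–32 μg/mL, 37 °C for 18–20 h. MIC = lowest concentration with no visible growth. At least three independent experiments, one replicate each.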

[4] = system: Escherichia coli; assay: Antibacterial activity against Escherichia coli ATCC 25922 after 18 to 20 hrs by broth microdilution method; format: functional
Outline: (§1)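 Broth microdilution in tryptic soy broth: 2-fold dilutions mixed 1:1 with ~1.5 × 10^5 CFU/mL inoculum, final 0.5–32 μg/mL; 37 °C, 18–20 h. MIC taken as lowest concentration giving no visible growth. At least three independent experiments, one replicate each.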

[5] = system: Acinetobacter baumannii; assay: Potentiation of rifampicin-mediated antibacterial activity against Acinetobacter baumannii ATCC 19606 assessed as rifampicin MIC at 2 ug/ml by checkerboard method (reference value: 16 ug/ml); format: functional; settings: ATCC 19606 = CIP 70.34 = JCM 6841
[6] = system: Klebsiella pneumoniae; assay: Potentiation of rifampicin-mediated antibacterial activity against Klebsiella pneumoniae ATCC 13883 assessed as rifampicin MIC at 2 ug/ml by checkerboard method (reference value: 16 ug/ml); format: functional
[7] = system: Staphylococcus aureus; assay: Antibacterial activity against Staphylococcus aureus ATCC 29213 after 18 to 20 hrs by broth microdilution method; format: functional; outline: as §1
[8] = system: Klebsiella pneumoniae; assay: Antibacterial activity against Klebsiella pneumoniae ATCC 13883 after 18 to 20 hrs by broth microdilution method; format: functional
[9] = system: Pseudomonas aeruginosa; assay: Antibacterial activity against Pseudomonas aeruginosa ATCC 27853 after 18 to 20 hrs by broth microdilution method; format: functional; outline: as §1
[10] = system: Enterococcus faecium; assay: Antibacterial activity against Enterococcus faecium ATCC 19434 after 18 to 20 hrs by broth microdilution method; format: functional; outline: as §1
[11] = system: Acinetobacter baumannii; assay: Antibacterial activity against Acinetobacter baumannii ATCC 19606 after 18 to 20 hrs by broth microdilution method; format: functional; settings: ATCC 19606 = CIP 70.34 = JCM 6841
[12] = system: Staphylococcus aureus; assay: Antibacterial activity against Staphylococcus aureus ATCC 29213 after 18 to 20 hrs in presence of 95% serum by broth microdilution method; format: functional
Outline: (§2)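 Same microdilution with human serum as medium: compound 2-fold diluted in 100% serum, mixed 1:1 with 90% serum holding ~1.5 × 10^5 CFU/mL, giving 95% serum and final 0.5–64 μg/mL. MIC read as no visible growth after incubation as for the broth test.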

[13] = system: Pseudomonas aeruginosa; assay: Bactericidal activity against Pseudomonas aeruginosa ATCC 27853; format: functional; settings: read-out: MBC99.9
Outline: (§3)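 MBC from MIC plates at end point: 50 μL from each well with no visible growth plated on tryptic soy agar and counted. MBC taken as lowest concentration giving ≥99.9% fall in viable count relative to initial inoculum. Three independent experiments, one replicate each.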

[14] = system: Acinetobacter baumannii; assay: Bactericidal activity against Acinetobacter baumannii ATCC 19606; format: functional; settings: ATCC 19606 = CIP 70.34 = JCM 6841, read-out: MBC99.9; outline: as §3
[15] = system: Staphylococcus aureus; assay: Bactericidal activity against Staphylococcus aureus ATCC 29213; format: functional; settings: read-out: MBC99.9; outline: as §3
[16] = system: Staphylococcus aureus; assay: Bactericidal activity against methicillin-resistant Staphylococcus aureus ATCC 43300; format: functional; settings: read-out: MBC99.9
Outline: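 MBC taken at the end of the MIC test: 50 μL from each well without visible growth plated on tryptic soy agar. MBC = lowest concentration giving ≥99.9% reduction in viable cells relative to the initial inoculum. Three independent experiments, one replicate each.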

[17] = system: Enterococcus faecium; assay: Bactericidal activity against Enterococcus faecium ATCC 19434; format: functional; settings: read-out: MBC99.9; outline: as §3
[18] = system: Escherichia coli; assay: Bactericidal activity against Escherichia coli ATCC 25922; format: functional; settings: read-out: MBC99.9; outline: as §3
[19] = system: Klebsiella pneumoniae; assay: Bactericidal activity against Klebsiella pneumoniae ATCC 13883; format: functional; settings: read-out: MBC99.9; outline: as §3
[20] = system: Escherichia coli; assay: Antibacterial activity against Escherichia coli ATCC 25922 after 18 to 20 hrs in presence of 95% serum by broth microdilution method; format: functional; outline: as §2

Structure (SMILES)	fold change (FC) [1]	fold change (FC) [2]	MIC [3] [µg/mL]	MIC [4] [µg/mL]	MIC [5] [µg/mL]	MIC [6] [µg/mL]	MIC [7] [µg/mL]	MIC [8] [µg/mL]	MIC [9] [µg/mL]	MIC [10] [µg/mL]	MIC [11] [µg/mL]	MIC [12] [µg/mL]	MBC [13] [µg/mL]	MBC [14] [µg/mL]	MBC [15] [µg/mL]	MBC [16] [µg/mL]	MBC [17] [µg/mL]	MBC [18] [µg/mL]	MBC [19] [µg/mL]	MIC [20] [µg/mL]
CCCCCC(=O)N[C@@H](CCN)C(=O)N[C@H](C(=O)N[C@@H](CCN)C(=O)N[C@H](Cc1ccccc1)C(=O)N[C@@H](CC(C)C)C(=O)N[C@@H](CCN)C(=O)N[C@@H](C(=O)N[C@@H](CC(C)C)C(=O)N[C@@H](CO)C(N)=O)C(C)C)[C@@H](C)CC (Hexanoyl-[Dab]I[Dab][dF]L[Dab][dV]LS-NH2)	8192	4096 - 8192	> 32	8 to 16 (≈ 7.35 to 14.7 µM)	0.0078 to 0.0156	0.0039	> 32	≥ 32	8 to 16 (≈ 7.35 to 14.7 µM)	> 32	> 32									
CCCCCCC(=O)N[C@@H](CCN)C(=O)N[C@H](C(=O)N[C@@H](CCN)C(=O)N[C@H](Cc1ccccc1)C(=O)N[C@@H](CC(C)C)C(=O)N[C@@H](CCN)C(=O)N[C@@H](C(=O)N[C@@H](CC(C)C)C(=O)N[C@@H](CO)C(N)=O)C(C)C)C(C)C (Heptanoyl-[Dab]V[Dab][dF]L[Dab][dV]LS-NH2)	4096	256 - 512	> 32	16 (≈ 14.7 µM)	0.125	0.0156	> 32	> 32	16 (≈ 14.7 µM)	> 32	> 32									
CCCCCCCC(=O)N[C@@H](CCN)C(=O)N[C@@H](CCN)C(=O)N[C@@H](CCN)C(=O)N[C@H](Cc1ccccc1)C(=O)N[C@@H](CC(C)C)C(=O)N[C@@H](CCN)C(=O)N[C@@H](C(=O)N[C@@H](CC(C)C)C(=O)N[C@@H](CCN)C(N)=O)C(C)C (Octanoyl-[Dab][Dab][Dab][dF]L[Dab][dV]L[Dab]-NH2)	256	256 - 512	> 32	> 32	0.0312 to 0.0625	0.0625 to 0.125	≥ 32	> 32	16 to 32 (≈ 14.3 to 28.7 µM)	> 32	> 32									
CCCCCCCC(=O)N[C@H](CCCN)C(=O)N[C@H](C(=O)N[C@@H](CCCN)C(=O)N[C@@H](Cc1ccccc1)C(=O)N[C@@H](CC(C)C)C(=O)N[C@@H](CCCN)C(=O)N[C@H](C(=O)N[C@@H](CC(C)C)C(=O)N[C@@H](CO)C(N)=O)C(C)C)[C@@H](C)CC	1024 - 2048	512 - 1024	32 (≈ 27.6 µM)	32 (≈ 27.6 µM)	0.0625	0.0313 to 0.0625	> 32	> 32	16 (≈ 13.8 µM)	> 32	32 (≈ 27.6 µM)									
CCCCCCC(=O)N[C@@H](CCN)C(=O)N[C@H](C(=O)N[C@@H](CCN)C(=O)N[C@H](Cc1ccccc1)C(=O)N[C@@H](CC(C)C)C(=O)N[C@@H](CCN)C(=O)N[C@H](CC(C)C)C(=O)N[C@@H](CC(C)C)C(=O)N[C@@H](CO)C(N)=O)[C@@H](C)CC (Heptanoyl-[Dab]I[Dab][dF]L[Dab][dL]LS-NH2)			16 (≈ 14.3 µM)	1 to 4 (≈ 0.896 to 3.58 µM)			16 to 32 (≈ 14.3 to 28.7 µM)	4 (≈ 3.58 µM)	2 to 4 (≈ 1.79 to 3.58 µM)	8 to 16 (≈ 7.17 to 14.3 µM)	8 to 16 (≈ 7.17 to 14.3 µM)	32	8 to 16 (≈ 7.17 to 14.3 µM)	16 (≈ 14.3 µM)	16 to 32 (≈ 14.3 to 28.7 µM)	16 to 32 (≈ 14.3 to 28.7 µM)	16 (≈ 14.3 µM)	16 (≈ 14.3 µM)	8 (≈ 7.17 µM)	16
CCCCCCCCCC(=O)N[C@@H](CCN)C(=O)N[C@H](C(=O)N[C@H](C(=O)N[C@H](CC(C)C)C(=O)N[C@@H](CC(C)C)C(=O)N[C@@H](CCN)C(=O)N[C@@H](C(=O)N[C@@H](CC(C)C)C(=O)N[C@@H](CO)C(N)=O)C(C)C)[C@@H](C)O)[C@@H](C)CC (Decanoyl-[Dab]IT[dL]L[Dab][dV]LS-NH2)	<8	<128	> 32	> 32	> 0.125	> 0.125	> 32	> 32	> 32	≥ 32	> 32									
